Test [1] addresses T1, Adenosine receptor A2a (Homo sapiens, UniProt P29274). Nature of the test: Displacement of [3H]ZM241385 human A2AR […] expressed in […] cell membranes incubated for 0.5 hrs. The method, boiled down: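 HEK293 cell membranes stably expressing hA2AR, 10 μg protein per tube. Buffer 25 mM Tris-HCl pH 7.4, 5 mM MgCl2, 0.1% CHAPS. [3H]ZM241385 displaced by increasing compound concentrations at 25°C for 0.5 h (standard) or 3 h. Nonspecific binding defined with 100 µM NECA. Stopped by GF/B filtration and scintillation counting. Apparent pKi, means ± SEM of three experiments in duplicate. Shift = pKi(3h) − pKi(0.5h).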

Test [2] has as its target T1, Adenosine receptor A2a. Nature of the test: Potency shift, difference in pKi for displacement of [3H]ZM241385 human A2AR (1 to 316 residues) expressed in Pichia pastoris SMD1168 cell membranes incubated for 0.5 hrs to pKi for displacement of [3H]ZM241385 human A2AR (1 to 316 residues) expressed in Pichia pastoris SMD1168 cell membranes incubated for 3 hrs.
In test [3] the target is T1, Adenosine receptor A2a. Nature of the test: Displacement of [3H]ZM241385 human A2AR (1 to 316 residues) expressed in Pichia pastoris SMD1168 cell membranes.
The species named for another test is Homo sapiens. Nature of the test: Selectivity for human A2AR (1 to 316 residues) expressed in Pichia pastoris SMD1168 cell membranes over human A3AR.
In test [4] the target is T1, Adenosine receptor A2a. Nature of the test: Covalent binding to human A2AR (1 to 316 residues) expressed in Pichia pastoris SMD1168 cell membranes assessed as radioligand binding level pre-incubated at 1.5 to 5 nM followed by compound wash out before [3H]ZM241385 addition (reference value: 65 +/- 2%).
The target of test [5] is T1, Adenosine receptor A2a. In words: Photoaffinity labelling of purified human A2AR (1 to 316 residues) by SDS-PAGE analaysis. In outline:
(§1)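 His-tagged hA2AR (residues 1–316) from Pichia pastoris was purified by HisTrap, diluted to 0.1 mg/mL in 25 mM HEPES pH 7.5, 100 mM NaCl, 10 μM LMNG. Incubated with probe at a range of concentrations or 1% DMSO for 1 h on ice. CuAAC click on ice, 1 h: 5.6 mM CuSO4, 33 mM ascorbate, 1.1 mM THPTA, 4.4 μM Cy3-azide. Read-out: SDS-PAGE in-gel fluorescence of the ~47 kDa band, normalized to anti-His immunoblot. pEC50 fitted; three experiments.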

Test [6] concerns the target T1, Adenosine receptor A2a. Nature of the test: Photoaffinity labelling of purified human A2AR (1 to 316 residues) by Western blot analysis. The method, boiled down: as §1
For test [7], the target named is T1, Adenosine receptor A2a. In words: Photoaffinity labelling of purified human A2AR (1 to 316 residues) by SDS-PAGE analaysis pretreated with 10 uM ZM241385 followed by compound addition at 1 uM by competitive labeling assay. In outline: (§2)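 Purified hA2AR (0.1 mg/mL) was preincubated 1 h on ice with 10 μM competitor or 1% DMSO. Then labeled with 1 μM probe for 0.5 h on ice. CuAAC with Cy3-azide followed, then SDS-PAGE in-gel fluorescence normalized to anti-His immunoblot. Three experiments; Student's t-test.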

In test [8] the target is T1, Adenosine receptor A2a. Nature of the test: Photoaffinity labelling of purified human A2AR (1 to 316 residues) by SDS-PAGE analaysis pretreated with 10 uM LUF7445 followed by compound addition at 1 uM by competitive labeling assay. In outline: as §2
The target in test [9] is T1, Adenosine receptor A2a. Nature of the test: Photoaffinity labelling of N-terminal FLAG-tagged and C-terminal His-tagged human adenosine A2A receptor expressed in HEK293 cell membranes at 1 uM incubated for 1 hr by SDS PAGE and Western blot analysis based affinity-based protein labeling assay. In outline:
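Membranes (1 mg/mL in 50 mM Tris-HCl pH 7.4) came from HEK293 transiently transfected 48 h with FLAG-hA2AR-His. Incubated with probe (0.1–3 μM) or 1% DMSO for 1 h at room temperature. Click at room temperature for 1 h, with CuSO4 added last: 4.4 μM Cy3-azide, 33 mM ascorbate, 1.1 mM THPTA, 5.6 mM CuSO4. Denatured 30 min at 37°C. Read-out: in-gel fluorescence, with anti-FLAG Western blot (~50 kDa).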

Calls of active or inactive are those of the source. The calls are words filed in the database; no cut-off is given here.

T1 sequence (P29274 whole entry): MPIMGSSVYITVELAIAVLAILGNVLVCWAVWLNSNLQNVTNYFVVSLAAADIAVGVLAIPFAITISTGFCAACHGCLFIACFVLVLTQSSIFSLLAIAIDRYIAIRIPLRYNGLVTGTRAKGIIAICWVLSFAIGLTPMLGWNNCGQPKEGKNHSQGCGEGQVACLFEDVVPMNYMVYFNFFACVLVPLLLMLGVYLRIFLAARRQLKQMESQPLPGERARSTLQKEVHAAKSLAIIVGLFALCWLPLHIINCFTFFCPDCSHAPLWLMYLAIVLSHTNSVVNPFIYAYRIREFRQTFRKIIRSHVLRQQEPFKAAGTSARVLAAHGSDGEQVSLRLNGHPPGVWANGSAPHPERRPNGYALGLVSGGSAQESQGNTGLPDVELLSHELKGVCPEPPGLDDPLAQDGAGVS

In turn, `Nc1nc(NCCCCNC(=O)c2ccc(S(=O)(=O)F)cc2)nc2nc(-c3ccco3)nn12` showed a Ki at Adenosine receptor A2a [1] of 6.31 nM. Further, the inhibition entry on Adenosine receptor A2a [1] and on Adenosine receptor A2a [3] was “Dose-dependent effect” each time. Besides, the fold change (FC) on Adenosine receptor A2a [2] turned out to be 0.85.
In the case of `Nc1nc(NCCCCCNC(=O)c2ccc(S(=O)(=O)F)cc2)nc2nc(-c3ccco3)nn12`, on Adenosine receptor A2a [1], the Ki is 2.75 nM and the inhibition entry was “Dose-dependent effect”. At Adenosine receptor A2a [2], the fold change (FC) was determined as 0.65. In addition, the inhibition entry on Adenosine receptor A2a [3] was “Dose-dependent effect”.
The molecule `Nc1nc(NCCCNC(=O)c2ccc(S(=O)(=O)F)cc2)nc2nc(-c3ccco3)nn12` had a Ki at Adenosine receptor A2a [1] of 5.37 nM. Besides, at Adenosine receptor A2a [2], the fold change (FC) came out at 0.72.
Regarding `C#CCN(CCCCCNc1nc(N)n2nc(-c3ccco3)nc2n1)C(=O)c1ccc(S(=O)(=O)F)cc1`, the affinity at Adenosine receptor A2a [1] corresponds to a Ki of 3.89 nM. Moreover, at Adenosine receptor A2a [2], the fold change (FC) came out at 0.41. Besides, in the test listed under Homo sapiens, the Selectivity ratio was below 10. For the same molecule, the inhibition result at Adenosine receptor A2a [3] is “Dose-dependent effect”. Moreover, the Activity on Adenosine receptor A2a [4] is 43%; on Adenosine receptor A2a [5], “Dose-dependent effect”. Besides, on Adenosine receptor A2a [5], the midpoint of the response, the EC50, lay at 794 nM. Moreover, the outcome on Adenosine receptor A2a [6] and at Adenosine receptor A2a [9] was Active. The outcome on Adenosine receptor A2a [7] and at Adenosine receptor A2a [8] was inactive.

For the origin of these results see ChEMBL document CHEMBL4145682, “An Affinity-Based Probe for the Human Adenosine A2A Receptor” (J Med Chem, 2018).
